From ChEMBL document CHEMBL1125528, “Synthesis and pharmacological evaluation of enantiomerically pure 4-deoxy-4-fluoromuscarines” (J Med Chem, 1992) come the findings set out here.

The target in test [1] is Muscarinic acetylcholine receptor M3 (Cavia porcellus) (UniProt Q8VH26). The experiment in a line: In vitro potency at muscarinic M3 receptors of guinea pig ileum. In kind it is functional, tissue-based.
Test [2] shares this target. The experiment in a line: In vitro potency at muscarinic M3 receptors of guinea pig bladder relative to muscarine.. The test is classed as functional.
Test [3] has the same target. The experiment in a line: % receptor occupied at ED50 on guinea pig bladder.
For test [4] the target is unchanged. The experiment in a line: % receptor occupied at ED50 on guinea pig ileum. In kind it is tissue-based.
Test [5] shares this target. The experiment in a line: Affinity for muscarinic receptors in guinea pig ileum relative to muscarine. In kind it is tissue-based.
For test [6] the target is unchanged. The experiment in a line: Efficacy for muscarinic receptors in guinea pig ileum relative to muscarine. In kind it is functional, tissue-based.
Test [7] addresses T1, Muscarinic acetylcholine receptor M2 (Homo sapiens) (UniProt P08172).
T1 sequence (whole entry): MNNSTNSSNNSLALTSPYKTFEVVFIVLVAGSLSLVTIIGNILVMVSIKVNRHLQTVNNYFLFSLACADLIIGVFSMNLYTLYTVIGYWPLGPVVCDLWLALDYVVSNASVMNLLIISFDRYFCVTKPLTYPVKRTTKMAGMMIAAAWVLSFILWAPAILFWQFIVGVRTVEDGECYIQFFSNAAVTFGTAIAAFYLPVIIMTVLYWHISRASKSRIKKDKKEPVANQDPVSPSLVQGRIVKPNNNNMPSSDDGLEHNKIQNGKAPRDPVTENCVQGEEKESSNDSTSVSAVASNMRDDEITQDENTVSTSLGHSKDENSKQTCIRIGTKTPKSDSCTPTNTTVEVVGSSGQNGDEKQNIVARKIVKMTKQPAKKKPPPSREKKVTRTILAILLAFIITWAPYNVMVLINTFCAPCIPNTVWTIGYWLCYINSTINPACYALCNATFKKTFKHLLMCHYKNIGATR
The experiment in a line: Dissociation constant at guinea pig heart(atria rate). The test is classed as functional. Particulars: Cavia porcellus; target entry is the homologue from another species.

Test [8] has as its target T1, Muscarinic acetylcholine receptor M2 (Homo sapiens). The experiment in a line: Potency at cardiac M2 receptors mediating bradycardia to decrease the heart rate in pithed rat. In kind it is functional, tissue-based. The procedure, abridged:
(§1)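 Pithed rats, artificially respired at 60 cycles/min, 1 mL/100 g, with heparin 150 IU/kg iv, at about 37 °C. Heart rate came from the carotid pressure pulse after at least 30 min stabilisation. Agonists in 0.9% saline were given iv at 0.1 mL/100 g, one curve per preparation. ED50 was read graphically. Antagonists (pirenzepine 50 µg/kg, methoctramine 300 µg/kg iv) were given 20 min beforehand.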

Test [9] addresses Muscarinic acetylcholine receptor M3 (Cavia porcellus) (UniProt Q8VH26). The experiment in a line: Dissociation constant at muscarinic M3 receptors of guinea pig ileum. In kind it is tissue-based.
In test [10] the target is T1, Muscarinic acetylcholine receptor M2 (Homo sapiens). The experiment in a line: In vitro potency at muscarinic M2 receptors of guinea pig heart relative to muscarine. The test is classed as functional. Particulars: Cavia porcellus; target entry is the homologue from another species.
Test [11] has the same target. The experiment in a line: Affinity for muscarinic receptors in guinea pig heart(atria rate) relative to muscarine. Particulars: Cavia porcellus; target entry is the homologue from another species.
The target is the same in test [12]. The experiment in a line: % receptor occupied at ED50 on guinea pig heart(atria force). Particulars: Cavia porcellus; target entry is the homologue from another species.
For test [13] the target is unchanged. The experiment in a line: % receptor occupied at ED50 on guinea pig heart(atria rate). The note with it: Cavia porcellus; target entry is the homologue from another species.
Test [14] deals with T2, Muscarinic acetylcholine receptor M1 (Homo sapiens) (UniProt P11229).
T2 sequence (whole entry): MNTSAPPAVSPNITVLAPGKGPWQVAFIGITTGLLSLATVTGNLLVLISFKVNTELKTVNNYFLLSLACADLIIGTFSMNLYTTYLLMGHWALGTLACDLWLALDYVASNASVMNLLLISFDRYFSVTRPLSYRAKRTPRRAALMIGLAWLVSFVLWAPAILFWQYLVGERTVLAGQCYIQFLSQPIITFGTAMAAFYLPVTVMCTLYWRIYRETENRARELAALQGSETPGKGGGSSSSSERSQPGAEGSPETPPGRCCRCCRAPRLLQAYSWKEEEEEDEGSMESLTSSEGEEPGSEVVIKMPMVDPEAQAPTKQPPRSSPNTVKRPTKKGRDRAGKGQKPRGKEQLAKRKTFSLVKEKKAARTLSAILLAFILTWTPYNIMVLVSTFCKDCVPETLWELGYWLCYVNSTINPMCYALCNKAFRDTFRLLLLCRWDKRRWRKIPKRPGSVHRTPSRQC
The experiment in a line: Potency at ganglionic M1 receptors mediating tachycardia to increase the heart rate in pithed rat. In kind it is functional, tissue-based. In short, it runs like this:
as §1

The target of test [15] is T1, Muscarinic acetylcholine receptor M2 (Homo sapiens). The experiment in a line: In vitro potency at muscarinic M2 receptors of guinea pig heart(atria rate). In kind it is functional. The note with it: Cavia porcellus; target entry is the homologue from another species.
Test [16] has the same target. The experiment in a line: Dissociation constant at guinea pig heart(atria force). In kind it is functional. The note with it: Cavia porcellus; target entry is the homologue from another species.
Test [17] has the same target. The experiment in a line: Affinity for muscarinic receptors in guinea pig heart(atria force) relative to muscarine. The note with it: Cavia porcellus; target entry is the homologue from another species.
The target is the same in test [18]. The experiment in a line: Efficacy for muscarinic receptors in guinea pig heart(atria force relative to muscarine. The test is classed as functional. The note with it: Cavia porcellus; target entry is the homologue from another species.
The target of test [19] is Muscarinic acetylcholine receptor M3 (Cavia porcellus) (UniProt Q8VH26). The experiment in a line: Dissociation constant at muscarinic M3 receptors of guinea pig bladder.
Test [20] shares this target. The experiment in a line: In vitro potency at muscarinic M3 receptors of guinea pig ileum relative to muscarine.. In kind it is functional, tissue-based.
Test [21] shares this target. The experiment in a line: Affinity for muscarinic receptors in guinea pig bladder relative to muscarine.
The target of test [22] is T1, Muscarinic acetylcholine receptor M2 (Homo sapiens). The experiment in a line: In vitro potency at muscarinic M2 receptors of guinea pig heart(atria force). The note with it: Cavia porcellus; target entry is the homologue from another species. In kind it is functional.
Test [23] deals with Muscarinic acetylcholine receptor M3 (Cavia porcellus) (UniProt Q8VH26). The experiment in a line: In vitro potency at muscarinic M3 receptors of guinea pig bladder. The test is classed as functional. In short, it runs like this:
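Guinea pig bladder longitudinal strip (2 mm wide, urethra to apex) in ileum PSS at 37 °C with isometric recording; 30 min equilibration, then the ileum protocol.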

Test [24] concerns the target T1, Muscarinic acetylcholine receptor M2 (Homo sapiens). The experiment in a line: Efficacy for muscarinic receptors in guinea pig heart(atria rate) relative to muscarine. The test is classed as functional. Particulars: Cavia porcellus; target entry is the homologue from another species.
Test [25] addresses Muscarinic acetylcholine receptor M3 (Cavia porcellus) (UniProt Q8VH26). The experiment in a line: Efficacy for muscarinic receptors in guinea pig bladder relative to muscarine. In kind it is functional.
The target is the same in test [26]. The experiment in a line: % muscarinic acetylcholine receptor M3 occupied at ED50 on guinea pig bladder.
Test [27] shares this target. The experiment in a line: % muscarinic acetylcholine receptor M3 occupied at ED50 on guinea pig ileum. In kind it is tissue-based.
The target is the same in test [28]. The note with it: Ileum.
Test [29] shares this target. The note with it: Ileum. This is another data set of the same source.
Test [30] shares this target. The note with it: Ileum. The source holds these as a separate data set.

Chain of Muscarinic acetylcholine receptor M3 (Cavia porcellus) (Q8VH26 1-587): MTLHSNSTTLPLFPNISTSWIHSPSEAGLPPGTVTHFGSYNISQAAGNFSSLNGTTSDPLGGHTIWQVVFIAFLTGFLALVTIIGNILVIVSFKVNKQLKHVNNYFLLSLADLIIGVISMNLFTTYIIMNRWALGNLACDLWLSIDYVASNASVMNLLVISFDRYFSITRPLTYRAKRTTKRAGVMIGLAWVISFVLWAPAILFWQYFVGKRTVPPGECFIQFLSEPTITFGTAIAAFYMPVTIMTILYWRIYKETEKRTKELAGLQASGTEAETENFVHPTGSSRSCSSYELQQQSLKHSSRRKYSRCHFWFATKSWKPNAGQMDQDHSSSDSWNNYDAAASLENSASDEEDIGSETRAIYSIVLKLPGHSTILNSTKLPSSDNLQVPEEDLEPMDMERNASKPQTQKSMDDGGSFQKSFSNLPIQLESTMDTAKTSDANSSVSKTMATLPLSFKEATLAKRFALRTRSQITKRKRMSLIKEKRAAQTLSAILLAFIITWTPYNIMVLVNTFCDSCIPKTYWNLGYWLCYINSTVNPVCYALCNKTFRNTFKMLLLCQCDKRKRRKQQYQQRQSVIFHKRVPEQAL

Take `C[C@@H]1O[C@H](C[N+](C)(C)C)C[C@H]1F`: the PD2 came out at 7.36 in test [1], 6.73 in test [22] and 5.66 in [23]. The results for the Intrinsic activity in test [2], in [10] and in test [20] were 0.88, 0.98 and 0.95, respectively. Further, the Receptor occupied in [3] stood at 5.11%; in test [4], 2.24%; in test [12], 0.86%; in [13], 7.36%. The Relative affinity was found to be 0.59 in test [5], 14.5 in test [11], 0.93 in test [17] and 0.59 in test [21]. The Relative efficacy in test [6] stood at 2.96; in test [18], 1.17; in test [24], 0.21; in test [25], 1.54. For the same compound, the -Log KD in [7] worked out at 5.77; in test [9] it was 5.72; in [16], 4.67; in test [19], 4.39. Also, the ED50 in test [8] is 0.0235 mg/kg; in test [14] it was 0.0045 mg/kg. The -Log ED50 in [15] amounted to 6.87.

Turning to `C[C@@H]1O[C@@H](C[N+](C)(C)C)C[C@H]1F`, the results for the -Log ED50 in [1], in [22] and in test [23] were 5.93, 5.59 and 4.45, respectively. Besides, the Intrinsic activity in test [2] worked out at 0.74; in test [10] it was 0.97.

With `C[C@@H]1O[C@@H](C[N+](C)(C)C)C[C@@H]1F`, the results for the -Log ED50 in [1], in test [22] and in test [23] were 4.64, 4.07 and 3.92, respectively. In addition, the Intrinsic activity came to 0.52 in test [2] and 0.72 in [10].

In the case of `C[C@@H]1O[C@H](C[N+](C)(C)C)C[C@H]1O` (racemic), the Receptor occupied came out at 7.85% in test [26] and 6.62% in test [27]. The PD2 in [28] stood at 7.1; in test [30], 5.69. In test [29], this compound gave a -Log KD of 5.95.

`C[C@@H]1O[C@H](C[N+](C)(C)C)C[C@@H]1F`: the -Log ED50 was determined as 5.02 in test [1], 4.43 in test [22] and 3.74 in test [23]. Further, the Intrinsic activity in test [2] and in [10] was 0.76 each time.

Broadly, the ED50 is the midpoint of the dose-response relation.
